# From ChEMBL document CHEMBL3769308, “Melanin-Concentrating Hormone Receptor 1 Antagonists Lacking an Aliphatic Amine: Synthesis and Structure-Activity Relationships of Novel 1-(Imidazo[1,2-a]pyridin-6-yl)pyridin-2(1H)-one Derivatives” (J Med Chem, 2016)
# Legend:
# [1] = target: Melanin-concentrating hormone receptor 1 (Rattus norvegicus, UniProt P97639); assay: Displacement of [125I]-MCH (4 to 19 residues) from rat MCHR1 expressed in CHO cell membranes after 1 hr by liquid scintillation counting analysis
# Sequence of Melanin-concentrating hormone receptor 1 (Rattus norvegicus, UniProt P97639) (P97639 whole entry, the tested form may be a part): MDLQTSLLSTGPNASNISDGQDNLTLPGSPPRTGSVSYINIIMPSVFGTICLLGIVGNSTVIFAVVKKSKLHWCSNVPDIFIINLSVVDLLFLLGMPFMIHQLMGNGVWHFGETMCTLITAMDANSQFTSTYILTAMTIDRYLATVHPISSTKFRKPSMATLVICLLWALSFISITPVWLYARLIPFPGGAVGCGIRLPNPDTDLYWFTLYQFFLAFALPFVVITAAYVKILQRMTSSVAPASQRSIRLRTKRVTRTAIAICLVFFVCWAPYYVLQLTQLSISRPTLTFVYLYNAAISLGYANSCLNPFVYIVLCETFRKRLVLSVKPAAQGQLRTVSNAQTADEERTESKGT
# In short: (§1)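 Membranes from MCHR1-expressing CHO cells, homogenized in NaHCO3/EDTA with protease inhibitors, 100000g pellet held at 2 mg/mL protein in 20 mM Tris-HCl pH 7.5, 5 mM EDTA, protease inhibitors.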
# [2] = target: T1, Melanin-concentrating hormone receptor 1 (Homo sapiens, UniProt Q99705); assay: Displacement of [125I]-MCH (4 to19 residues) from human MCHR1 expressed in CHO cell membranes after 1 hr by liquid scintillation counting analysis; in short: as §1
# T1 sequence (Q99705 whole entry, the tested form may be a part): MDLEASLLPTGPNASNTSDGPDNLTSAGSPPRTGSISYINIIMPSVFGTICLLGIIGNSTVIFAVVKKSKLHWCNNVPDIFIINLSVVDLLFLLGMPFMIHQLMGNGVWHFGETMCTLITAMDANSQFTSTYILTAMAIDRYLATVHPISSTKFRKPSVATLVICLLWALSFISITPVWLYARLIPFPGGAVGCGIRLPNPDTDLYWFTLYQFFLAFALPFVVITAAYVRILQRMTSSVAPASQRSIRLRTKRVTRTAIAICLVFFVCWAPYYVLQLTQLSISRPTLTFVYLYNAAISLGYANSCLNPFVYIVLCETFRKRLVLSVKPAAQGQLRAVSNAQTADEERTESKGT
# [3] = Lipophilicity, log D of the compound at pH 7.4; format: physicochemical; conditions: buffer
# In short: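 Chromatographic HPLC method with UV detection, estimating octanol/buffer partition at pH 7.4.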
# [4] = target: T1, Melanin-concentrating hormone receptor 1; format: functional, cell-based, CHO
# [5] = Total clearance in Sprague-Dawley rat at 0.1 mg/kg, iv administered through cassette dosing by LC/MS/MS analysis; format: ADME, organism-based; conditions: in vivo
# In short: (§2)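 Nonfasted male SD rats (8 weeks old, n = 3) given 0.1 mg/kg iv by cassette dosing; plasma deproteinized with acetonitrile, centrifuged, and supernatant concentrations measured by LC/MS/MS.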
# [6] = Plasma concentration in diet-induced obese F344/jcl rat at 3 mg/kg, po administered on day 1 measured 24 hrs post dose; format: ADME, organism-based
# In short: (§3)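 From the DIO F344 rat 2-day feeding study (oral, 0.5% methylcellulose): plasma and brain concentrations taken 24 h after the day-1 dose; brain/plasma ratio from these.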
# Mus musculus [7] = assay: Anorectic activity in po dosed high fat diet fed wild type mouse assessed as reduction of food intake administered for 3 days measured during 3 days of dosing; format: functional, organism-based
# In short: (§4)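 Male MCHR1-deficient and wild-type littermate mice (45 weeks old) on high-fat diet D12451 from 5 weeks, singly housed, acclimated with 0.5 mL tap water dosing, grouped by day −3 to −1 intake and day −1 weight. Oral vehicle (0.5% methylcellulose) or suspension at 10 mL/kg for 3 days, n = 5–6; cumulative 3-day intake; Williams test.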
# [8] = Ratio of drug level in brain to plasma in diet-induced obese F344/jcl rat at 10 mg/kg, po administered on day 1 measured 24 hrs post dose; format: ADME, organism-based; conditions: read-out: BPR; in short: as §3
# Rattus norvegicus [9] = species on record: Rattus norvegicus; assay: animal or person; conditions: F344/jcl, po, 336 h, read-out: INH
# Mus musculus [10] = assay: Effect on food intake in MCHR-deficient high fat diet fed mouse at 10 to 30 mg/kg, po administered for 3 days measured during 3 days of dosing; format: ADME, organism-based; conditions: in vivo, 72 h; in short: as §4
# Rattus norvegicus [11] = species on record: Rattus norvegicus; assay: animal or person; conditions: F344/jcl, po, 336 h, read-out: INH; remark: listed apart in the source
# Rattus norvegicus [12] = species on record: Rattus norvegicus; assay: animal or person; conditions: F344/jcl, po, 48 h, read-out: INH
# [13] = Drug uptake in diet-induced obese F344/jcl rat brain at 3 mg/kg, po administered on day 1 measured 24 hrs post dose; format: ADME, organism-based; conditions: read-out: Drug uptake; in short: as §3
# [14] = Plasma concentration in diet-induced obese F344/jcl rat at 10 mg/kg, po administered on day 1 measured 24 hrs post dose; format: ADME, organism-based; in short: as §3
# Plasma [15] = assay: Free plasma concentration in diet-induced obese F344/jcl rat at 3 mg/kg, po administered on day 1 measured 24 hrs post dose; format: ADME, organism-based; conditions: in vivo
# In short: (§5)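 Plasma level 24 h after day-1 oral dose in DIO F344 rats multiplied by the free fraction measured in DIO rat plasma to give free concentration.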
# HepG2 = assay: Induction of phospholipidosis in human HepG2 cells at 0.6 to 20 uM after 24 hrs by NBD-PE-based fluorometric analysis; format: cell-based; conditions: hepg2, 24 h
# In short: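 HepG2 cells in DMEM with 5% FBS, precultured 24 h, then exposed 24 h at 37 °C to 60 μM NBD-PE medium plus compound medium (0.6 or 20 μM, added 1:1); amiodarone 10 μM final as reference. NBD-PE uptake fluorescence (ex 485/em 538), blank subtracted, expressed relative to amiodarone; maximum value taken.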
# [16] = Drug uptake in diet-induced obese F344/jcl rat brain at 10 mg/kg, po administered on day 1 measured 24 hrs post dose; format: ADME, organism-based; in short: as §3
# [17] = Tmax in Sprague-Dawley rat at 1 mg/kg, po administered through cassette dosing by LC/MS/MS analysis; format: ADME, organism-based; conditions: in vivo
# Rattus norvegicus [18] = assay: Antiobesity activity in diet-induced obese F344/jcl rat assessed as reduction in body weight at 3 mg/kg, po qd administered through repeated dosing for 2 weeks measured during 2 weeks of dosing relative to vehicle-treated control; format: functional; set-up: scale not given: the % may be the effect or the level left
# In short: (§6)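 Male DIO F344/Jcl rats (45 weeks old, high-fat diet), habituated and grouped as for feeding study; once-daily oral dosing in 0.5% methylcellulose at 2 mL/kg for 2 weeks, 1–3 h before dark onset after weighing, n = 6. Body weight change as percent of initial weight, compared with vehicle.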
# Rattus norvegicus [19] = assay: Antiobesity activity in diet-induced obese F344/jcl rat assessed as reduction in body weight at 10 mg/kg, po qd administered through repeated dosing for 2 weeks measured during 2 weeks of dosing relative to vehicle-treated control; format: functional; set-up: scale not given: the % may be the effect or the level left; in short: as §6
# [20] = Volume of distribution at steady state in Sprague-Dawley rat at 0.1 mg/kg, iv by LC/MS/MS analysis; format: ADME, organism-based; conditions: in vivo, read-out: Vdss; in short: as §2
# [21] = Oral bioavailability in Sprague-Dawley rat at 1 mg/kg, administered through cassette dosing by LC/MS/MS analysis; format: ADME, organism-based; conditions: in vivo
# [22] = AUC (0 to 8 hrs) in Sprague-Dawley rat at 1 mg/kg, po administered through cassette dosing by LC/MS/MS analysis; format: ADME, organism-based; set-up: time < 8 hr, dose 1 mg/kg, route oral; conditions: in vivo
# [23] = Ratio of drug level in brain to plasma in diet-induced obese F344/jcl rat at 3 mg/kg, po administered on day 1 measured 24 hrs post dose; format: ADME, organism-based; conditions: read-out: BPR; in short: as §3
# Plasma [24] = assay: Free plasma concentration in diet-induced obese F344/jcl rat at 10 mg/kg administered after 24 hrs in day 1; format: ADME, organism-based; conditions: in vivo; in short: as §5
# [25] = Unbound fraction in po dosed diet-induced obese F344/jcl rat plasma; format: ADME, organism-based
# Rattus norvegicus [26] = species on record: Rattus norvegicus; assay: animal or person; conditions: F344/jcl, po, 48 h, read-out: INH; remark: listed apart in the source
# [27] = Cmax in Sprague-Dawley rat at 1 mg/kg, po administered through cassette dosing by LC/MS/MS analysis; format: ADME, organism-based; set-up: dose 1 mg/kg, route oral; conditions: in vivo
compound,measurement,setting,value
Cc1c(C2CC2)nc2ccc(-n3ccc(OCc4csc(C(F)(F)F)c4)cc3=O)cn12,IC50,[1],15 nM
same,IC50,[2],17 nM
Cc1c(C2CC2)nc2ccc(-n3ccc(OCc4ccsc4)cc3=O)cn12,IC50,[1],54 nM
same,IC50,[2],25 nM
Cc1c(C2CC2)nc2ccc(-n3ncc(OCc4ccc(Cl)cc4)cc3=O)cn12,IC50,[1],110 nM
same,IC50,[2],92 nM
same,logD,[3],3.7
Cc1cn(-c2ccc3nc(C4CC4)c(C)n3c2)c(=O)cc1OCc1ccc(Cl)cc1,IC50,[1],150 nM
same,IC50,[2],210 nM
Cc1c(C2CC2)nc2ccc(-n3ccc(OCc4cccs4)cc3=O)cn12,IC50,[1],130 nM
same,IC50,[2],95 nM
CCc1nc2ccc(-n3ccc(OCc4ccccc4)cc3=O)cn2c1C,IC50,[1],120 nM
same,IC50,[2],120 nM
Cc1c(C2CC2)nc2ccc(-n3cccc(OCc4ccc(Cl)cc4)c3=O)cn12,IC50,[1],650 nM
same,IC50,[2],990 nM
Cc1c(CO)nc2ccc(-n3ccc(OCc4ccc(F)cc4)cc3=O)cn12,IC50,[1],> 1000 nM
same,IC50,[2],> 1000 nM
Cc1c(C2CC2)nc2ccc(-n3ccc(OCc4ccc(C(C)C)cc4)cc3=O)cn12,IC50,[1],240 nM
same,IC50,[2],410 nM
Cc1c(C2CC2)nc2ccc(-n3ccc(OCc4ccc(C(F)(F)F)cc4)cc3=O)cn12,IC50,[1],82 nM
same,IC50,[2],72 nM
Cc1c(C(=O)N(C)C)nc2ccc(-n3ccc(OCc4ccc(F)cc4)cc3=O)cn12,IC50,[1],> 1000 nM
same,IC50,[2],> 1000 nM
Cc1c(C2CC2)nc2ccc(NC(=O)COc3ccc(OC(F)(F)F)cc3)cn12,IC50,[1],6.3 nM
same,IC50,[2],3 nM
Cc1c(C2CC2)nc2ccc(-n3ccc(OCc4cccnc4)cc3=O)cn12,IC50,[1],> 1000 nM
same,IC50,[2],> 1000 nM
Cc1c(C2CC2)nc2ccc(-n3ccc(OCc4ccccc4)cc3=O)cn12,IC50,[1],28 nM
same,IC50,[2],42 nM
Cc1c(C(=O)C2CC2)nc2ccc(-n3ccc(OCc4ccc(F)cc4)cc3=O)cn12,IC50,[1],> 1000 nM
same,IC50,[2],> 1000 nM
Cc1c(C2CC2)nc2ccc(-n3ccc(OCc4ccc(Cl)cc4)cc3=O)cn12,IC50,[4],23 nM
same,clearance,[5],5.2 mL/min/kg
same,IC50,[1],20 nM
same,concentration at 24 h,[6],351 ng/mL
same,Activity,Mus musculus [7],Dose-dependent effect
same,Kp at 24 h,[8],0.62
same,inhibition in vivo at 3 mg/kg,Rattus norvegicus [9],15.4%
same,IC50,[2],26 nM
same,Activity,Mus musculus [10],Non-toxic
same,inhibition in vivo at 10 mg/kg,Rattus norvegicus [11],36.2%
same,inhibition in vivo at 3 mg/kg,Rattus norvegicus [12],15%
same,concentration at 24 h,[13],218 ng/g
same,concentration at 24 h,[14],1350 ng/mL
same,Cp(f),Plasma [15],17.2 nM
same,logD,[3],3.2
same,Activity,HepG2,Non-toxic
same,concentration at 24 h,[16],841 ng/g
same,Tmax,[17],2 h
same,Activity,Rattus norvegicus [18],3.7%
same,Activity,Rattus norvegicus [19],8.6%
same,Vd,[20],1.05 L/kg
same,bioavailability,[21],58%
same,AUC(0-t) at 8 h,[22],1880 ng·h/mL
same,Kp at 24 h,[23],0.61
same,Cp(f),Plasma [24],66.5 nM
same,fraction unbound,[25],0.02
same,inhibition in vivo at 10 mg/kg,Rattus norvegicus [26],29.6%
same,Cmax,[27],313 ng/mL
COCc1nc2ccc(-n3ccc(OCc4ccc(F)cc4)cc3=O)cn2c1C,IC50,[1],> 1000 nM
same,IC50,[2],> 1000 nM
Cc1c(C2CC2)nc2ccc(-n3ccc(OCc4ccc(Br)cc4)cc3=O)cn12,IC50,[1],9.3 nM
same,IC50,[2],12 nM
Cc1c(C2CC2)nc2ccc(-n3ccc(OCc4ccncc4)cc3=O)cn12,IC50,[1],> 1000 nM
same,IC50,[2],> 1000 nM
